Screening data as filed in PubChem.
The list is not random: actives were taken first. Their share in the collection is about 3.7%.
Kir21 block – blocks the mouse Kir2.1 inward-rectifier potassium channel; P35561; HEK293-Kir2.1, FluxOR thallium flux fluorescence; hits give low values; B-score at 10 µM; actives 0.85% (n = 310,000);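 active = fluorescence ratio B-score at or below minus 3 SD of library scores, with starting-brightness B-score within 2 SD, cut at about -4.2 in these data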;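 note: channel flux triggered by added potassium and thallium sulfate stimulus; B-score of peak minus minimum fluorescence over baseline after thallium stimulus; more negative B-score means stronger Kir2.1 block with less thallium influx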
KCNK3 block – human KCNK3 channel inhibition, primary screen; actives 0.84% (n = 340,000); CHO-KCNK3 thallium flux, FluxOR fluorescence; hits give low values; O14649; B-score at 10 µM;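 active = B-score under library mean minus 4 SD, starting fluorescence ratio at most library mean plus 5 SD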;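 note: more negative B-score means stronger inhibition of thallium flux through KCNK3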
hERG protect – compounds protecting human hERG from proarrhythmic drug block. CHO-hERG, FluxOR thallium flux, dofetilide IC70 present. activation (rescue from dofetilide block), less the hit threshold, % at 10 µM. actives 0.51% (n = 310,000);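 active = activation above the mean of controls blocked by dofetilide plus 5 SD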;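 note: thallium influx through hERG after potassium depolarization seen as dye fluorescence rise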
KCNQ1 inh – human KCNQ1 channel inhibition. B-score at 10 µM. actives 1.3% (n = 310,000). CHO-K1 KCNQ1, FluxOR thallium flux fluorescence; hits give high values;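 active = compounds whose thallium flux B-score, printed positive for inhibition, exceeds three library SD while starting fluorescence stays within three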;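 note: channel opened by potassium depolarization with thallium stimulus after 20 min compound exposure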
KCNK9 inh – blocks the human KCNK9 two-pore domain potassium channel. Q9NPC2. HEK293 KCNK9, FluxOR thallium flux fluorescence; hits give low values. B-score at 10 µM. actives 1.2% (n = 310,000). AID 488922;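 active = ratio B-score over 3 SD below the library mean, with starting fluorescence within 5 SD of its mean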;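 note: negative B-score means less thallium flux so channel inhibition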
Target sequence (Q9NPC2 whole entry, looked up, the tested form may be a part): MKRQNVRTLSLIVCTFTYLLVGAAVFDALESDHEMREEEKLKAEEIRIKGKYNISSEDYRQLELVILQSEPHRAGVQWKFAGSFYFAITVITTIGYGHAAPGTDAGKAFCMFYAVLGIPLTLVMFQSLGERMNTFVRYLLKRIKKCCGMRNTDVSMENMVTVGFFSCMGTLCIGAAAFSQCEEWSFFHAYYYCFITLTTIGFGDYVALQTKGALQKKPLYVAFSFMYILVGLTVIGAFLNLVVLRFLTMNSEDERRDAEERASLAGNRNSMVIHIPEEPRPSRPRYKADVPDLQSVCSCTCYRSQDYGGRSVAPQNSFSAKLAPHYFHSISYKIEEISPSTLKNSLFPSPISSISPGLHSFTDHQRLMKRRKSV
KCNQ1 act – potentiators or activators of human KCNQ1 potassium channel | actives 0.35% (n = 310,000) | CHO-K1 KCNQ1, thallium flux FluxOR fluorescence; hits give high values | B-score at 10 µM | AID 2648;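 active = fluorescence ratio B-score, a plate-corrected score, at least three library SD, with initial intensity B-score within 5 SD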
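System: Stable KCNQ1 CHO-K1 line | Incubation: 90 min dye loading and 20 min compound exposure, both at room temperature | Measure: Ratio B score | Medium: Assay buffer for compound exposure, DMSO matched across wells | Compound dosing: Single-concentration screen | Probe or stimulus: K+/Tl+ depolarizing stimulus | Measured by: Kinetic FluxOR fluorescence, 10 s baseline plus 110 s post-stimulus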
KCNK9 block conf – confirmation of human KCNK9 potassium channel inhibitors. shares compounds with KCNK9 inh. HEK293 KCNK9 cells, FluxOR thallium flux fluorescence. inhibition, % at 10 µM. actives 43% (n = 4,900). AID 492992;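 active = thallium signal inhibited by more than 5 SD of the compound-free buffer control wells, on both duplicate plates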;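 note: 0% = assay buffer control wells without compound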
Kir2-1 spec – selectivity of KCNK9 modulators against mouse Kir2.1; Kir2.1 cells, FluxOR thallium flux fluorescence; actives 4% (n = 4,900); shares compounds with KCNK9 inh; inhibition, % at 10 µM;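 active = thallium signal drop more than 5 SD beyond the mean of the no-compound control wells, seen in both duplicate plates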;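 note: signal is fluorescence rise after thallium addition divided by baseline fluorescence; plate controls were assay buffer only for no effect and full block by chlorpromazine control for full effect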
HEK293 Tl ctr – second check of KCNK9 modulator effects in non-induced HEK293 cells; shares compounds with KCNK9 inh; FluxOR thallium flux; inhibition, % at 10 µM; actives 40% (n = 4,900);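 active = thallium signal drop beyond 5 SD of the untreated control mean, on both duplicate plates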;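 note: plate controls were buffer only IC0 wells for no effect and SID17386958 at its maximal inhibitory level for full effect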
Active calls of the source: *.

`Nc1cc(SCc2ccc(Cl)cc2Cl)ncn1` gave KCNK3 block inactive.
Screening CCOC(=O)CSc1nnc(CSc2nc3sc4c(c3c(=O)[nH]2)CCCC4)n1-c1ccccc1 returned Kir21 block 0.5, KCNK3 block inactive, hERG protect -18, KCNQ1 inh inactive, KCNK9 inh inactive and KCNQ1 act inactive.
Screening Cc1ccc2sc(NC(=O)C3CC3)nc2c1C returned Kir21 block 1.1, KCNK3 block inactive, hERG protect -7, KCNQ1 inh inactive, KCNK9 inh inactive and KCNQ1 act inactive.
For O=S(=O)(Nc1nc2ccccc2nc1Nc1cccc(S(=O)(=O)N2CCCCC2)c1)c1ccccc1 the results were Kir21 block -4, KCNK3 block inactive, hERG protect -21, KCNQ1 inh inactive, KCNK9 inh inactive, KCNQ1 act inactive, KCNK9 block conf inactive, Kir2-1 spec inactive and HEK293 Tl ctr 25%*.
`CCC(C)(C)c1ccc(OCCCC[n+]2cccc(C)c2)c(C(C)(C)CC)c1` gave Kir21 block -6.4*, KCNK3 block inactive, hERG protect -29, KCNQ1 inh 10*, KCNK9 inh -9.4*, KCNQ1 act inactive, KCNK9 block conf 38%*, Kir2-1 spec 66%* and HEK293 Tl ctr 28%*.
For O=C(Nc1ccc(CN2CCCCC2)cc1)c1cc(Br)ccc1Cl the results were Kir21 block -1.1, KCNK3 block inactive, hERG protect -6, KCNQ1 inh inactive, KCNK9 inh -8.5*, KCNQ1 act inactive, KCNK9 block conf 30%*, Kir2-1 spec inactive and HEK293 Tl ctr 37%*.
`Cc1cccc(C)c1-n1c(C)cc(/C=N/NC(=O)CSc2ncccn2)c1C` gave Kir21 block -0.67, KCNK3 block inactive, hERG protect -12, KCNQ1 inh inactive, KCNK9 inh -9.5*, KCNQ1 act inactive, KCNK9 block conf 50%*, Kir2-1 spec inactive and HEK293 Tl ctr 28%*.
For COCCNC(=O)c1cc(-c2ccccc2)nn1CC1CC(c2cccc([N+](=O)[O-])c2)=NO1 (stereo unspecified) the results were Kir21 block 0.96, KCNK3 block inactive, hERG protect -8, KCNQ1 inh inactive, KCNK9 inh inactive and KCNQ1 act inactive.
`COc1ccc(S(=O)(=O)NCCSCc2cccc(C)c2)cc1Br` gave Kir21 block -0.85, KCNK3 block inactive, hERG protect -1, KCNQ1 inh inactive, KCNK9 inh inactive and KCNQ1 act inactive.
For Cc1nn(-c2ccccc2)c2c1c(C)c(CCC(=O)N1CCOCC1)c(=O)n2C the results were Kir21 block -1.4, KCNK3 block inactive, hERG protect -17, KCNQ1 inh inactive, KCNK9 inh inactive, KCNQ1 act inactive, KCNK9 block conf inactive, Kir2-1 spec inactive and HEK293 Tl ctr inactive.
For O=[N+]([O-])c1ccc(Cl)cc1CNc1ccc(F)c(F)c1 the results were Kir21 block -1.5, KCNK3 block inactive, hERG protect -12, KCNQ1 inh inactive, KCNK9 inh -8.5*, KCNQ1 act inactive, KCNK9 block conf 33%*, Kir2-1 spec inactive and HEK293 Tl ctr 27%*.
For CC1CCCCC12NC(=S)N(c1ccccc1)N2 (stereo unspecified) the results were Kir21 block 1, KCNK3 block inactive, hERG protect -3, KCNQ1 inh inactive, KCNK9 inh inactive and KCNQ1 act inactive.
